# Test results reported in ChEMBL document CHEMBL3792370, “New pseudodimeric aurones as palm pocket inhibitors of Hepatitis C virus RNA-dependent RNA polymerase” (Eur J Med Chem, 2016).
# Calls of active or inactive are those of the source. The calls are words filed in the database; no cut-off is given here.
# Key:
# Hepatitis C virus = assay: Antiviral activity against HCV genotype 2a/2a J6/JFH1 model infected in Huh7.5 cells after 72 hrs by luciferase reporter gene assay; assay type: functional, organism-based, Hepacivirus hominis; settings: subtype 2a J6/JFH1, Huh7.5, 72 h
# How it was run: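 Huh7.5 cells were seeded at 10 000 cells/well and infected 24 h later with J6/JFH1 HCVcc, then incubated overnight at 37°C. Cells were washed and given increasing compound concentrations in medium with 1% DMSO for 72 h at 37°C. After a PBS wash, cells were lysed in Renilla lysis buffer and luciferase activity was read for 10 s.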
# [1] = Inhibition of HCV J4 genotype 1b recombinant His-tagged NS5B truncated at 21 C-terminal expressed in Escherichia coli C41 (DE3) assessed as synthesis of […]; design: species or system Hepatitis C virus isolate HC-J4
# HEK293 = assay: Cytotoxicity against HEK293 cells at 50 uM after 72 hrs by MTT assay; settings: human, hek293, 72 h
# [2] = system: Hepatitis C virus isolate HC-J4; assay: Inhibition of HCV J4 genotype 1b recombinant His-tagged NS5B truncated at 21 C-terminal H95Q mutant expressed in Escherichia coli C41 (DE3) assessed as synthesis of […]
# [3] = Inhibition of HCV J4 genotype 1b recombinant His-tagged NS5B truncated at 21 C-terminal P495L mutant expressed in Escherichia coli C41 (DE3) assessed as synthesis of […]; design: species or system Hepatitis C virus isolate HC-J4
SMILES,EC50 (Hepatitis C virus),IC50 [1],Activity (HEK293),Activity [2],IC50 [3]
CC(C)CC(COc1ccc(/C=C2\Oc3ccccc3C2=O)cc1)COc1ccc(/C=C2\Oc3ccccc3C2=O)cc1,> 400 µM,,,,
O=C1/C(=C/c2ccc(/C=C3\Oc4cc(O)cc(O)c4C3=O)cc2)Oc2cc(O)cc(O)c21,202 µM,1.3 µM,Non-toxic,inactive,1.5 µM
O=C1/C(=C/c2cccc(/C=C3\Oc4cc(O)cc(O)c4C3=O)c2)Oc2cc(O)cc(O)c21,,3.6 µM,,,
COc1cc(OC)c2c(c1)O/C(=C\c1cccc(/C=C3\Oc4cc(OC)cc(OC)c4C3=O)c1)C2=O,,,Non-toxic,,
O=C1/C(=C/c2ccc(-c3ccccc3/C=C3\Oc4cc(O)cc(O)c4C3=O)cc2)Oc2cc(O)cc(O)c21,,6 µM,,,

# The next lines start with results.
EC50 (Hepatitis C virus),IC50 [1],SMILES,Activity (HEK293),Activity [2],IC50 [3]
42 µM,2 µM,O=C1/C(=C/c2ccc(OCC(COc3ccc(/C=C4\Oc5cc(O)cc(O)c5C4=O)cc3)C3CCCCC3)cc2)Oc2cc(O)cc(O)c21 (stereo unspecified),,,
214 µM,1.5 µM,O=C1/C(=C/c2ccc(OCCCOc3ccc(/C=C4\Oc5cc(O)cc(O)c5C4=O)cc3)cc2)Oc2cc(O)cc(O)c21,,,
76 µM,1.9 µM,CC(C)CC(COc1ccc(/C=C2\Oc3cc(O)cc(O)c3C2=O)cc1)COc1ccc(/C=C2\Oc3cc(O)cc(O)c3C2=O)cc1,,,
,1.9 µM,O=C1/C(=C/c2ccc(OCC(COc3ccc(/C=C4\Oc5cc(O)cc(O)c5C4=O)cc3)C3CCCC3)cc2)Oc2cc(O)cc(O)c21 (stereo unspecified),,,
90 µM,1.8 µM,O=C1/C(=C/c2ccc(OCC(COc3ccc(/C=C4\Oc5cc(O)cc(O)c5C4=O)cc3)CC3CCCCC3)cc2)Oc2cc(O)cc(O)c21 (stereo unspecified),,,
,3.1 µM,O=C1/C(=C/c2ccc(-c3cccc(/C=C4\Oc5cc(O)cc(O)c5C4=O)c3)cc2)Oc2cc(O)cc(O)c21,,,
9.1 µM,0.6 µM,COc1c(-c2ccc3cc(NS(C)(=O)=O)ccc3c2)cc(-n2ccc(=O)[nH]c2=O)cc1C(C)(C)C [DASABUVIR],,,
